Starred links: 1 amine or outer side, 2 acyl side, 3 side chain; linkers in the order of their positions; H or OH if unused. Positions of bridges follow the written chain, without caps; N, C: chain ends. Non-standard residues stand in square brackets, D forms with d. Residues, ends and D or L forms follow the SMILES beside them. X1 = O=C([C@@H](CCCCC=[*:3])N[*:1])[*:2]; X2 = O=C([C@H](CCCCCC=[*:3])N[*:1])[*:2]; Gla = N[C@@H](CC(C(=O)O)C(=O)O)C(=O)O; Aib = CC(C)(N)C(=O)O
Legend:
RAW264.7 [1] = experiment: Induction of [3H]cholesterol efflux in mouse RAW264.7 cells after 24 hrs by scintillation counting; format: functional, cell-based
In short: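 Cholesterol efflux from RAW macrophages; EC50 reported in µM as the mean of three experiments.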

[2] = Toxicity in human RBC assessed as hemolysis; format: cell-based, Erythrocyte; details: red blood cells (RBC)
In short: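 Red blood cell lysis assay; cytotoxicity reported as IC50 in µM.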

RAW264.7 [3] = experiment: Cytotoxicity against mouse RAW264.7 cells after 24 hrs by MTT assay; format: cell-based; details: RAW264.7, 24 h
In short: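 RAW macrophage cytotoxicity examined at peptide concentrations up to 160 µM.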

RAW264.7 [4] = experiment: Induction of [3H]cholesterol efflux in mouse RAW264.7 cells at 30 uM after 24 hrs by scintillation counting; format: functional, cell-based
[5] = Mus musculus, RAW264.7, read-out: EC50

Molecule | EC50 (RAW264.7 [1]; [5]) | IC50 [2] | IC50 (RAW264.7 [3]) | cholesterol efflux (RAW264.7 [4]) | EC50 (RAW264.7 [1]; raw264.7)
CC(C)C[C@H](NC(=O)[C@H](C)NC(=O)[C@H](CCC(=O)O)NC(=O)[C@H](CC(C)C)NC(=O)[C@H]1CCC/C=C\CCC[C@@H](NC(=O)[C@H](CCC(=O)O)NC(=O)[C@H](CCCNC(=N)N)NC(=O)[C@H](Cc2ccccc2)NC(=O)[C@H](CCC(=O)O)NC(=O)[C@H](CC(=O)O)NC(=O)[C@H](CC(C)C)NC(=O)[C@@H](NC(=O)[C@@H]2CCCN2)C(C)C)C(=O)N[C@@H](CC(C)C)C(=O)N[C@@H](CC(N)=O)C(=O)N[C@@H](CCC(=O)O)C(=O)N1)C(=O)N[C@@H](CCCCN)C(=O)N[C@@H](CCC(N)=O)C(=O)N[C@@H](CCCCN)C(=O)N[C@@H](CC(C)C)C(=O)N[C@@H](CCCCN)C(=O)O | 10 µM | > 160 µM | > 160 µM |  | 
C=CCCC[C@@H](NC(=O)[C@H](C)NC(=O)[C@H](CCC(=O)O)NC(=O)[C@H](CC(C)C)NC(=O)[C@@H](CCCC=C)NC(=O)[C@H](CCC(=O)O)NC(=O)[C@H](CC(N)=O)NC(=O)[C@H](CC(C)C)NC(=O)[C@H](CCCCN)NC(=O)[C@H](CCC(=O)O)NC(=O)[C@H](CCCNC(=N)N)NC(=O)[C@H](Cc1ccccc1)NC(=O)[C@H](CCC(=O)O)NC(=O)[C@H](CC(=O)O)NC(=O)[C@H](CC(C)C)NC(=O)[C@@H](NC(=O)[C@@H]1CCCN1)C(C)C)C(=O)N[C@@H](CCCCN)C(=O)N[C@@H](CCC(N)=O)C(=O)N[C@@H](CCCCN)C(=O)N[C@@H](CC(C)C)C(=O)N[C@@H](CCCCN)C(=O)O |  | > 160 µM | > 160 µM | 3% | 
CC(C)C[C@H](NC(=O)[C@H](C)NC(=O)[C@H](CCC(=O)O)NC(=O)[C@H](CC(N)=O)NC(=O)[C@H](CC(C)C)NC(=O)[C@H](CCCCN)NC(=O)[C@H](CC(C(=O)O)C(=O)O)NC(=O)[C@H](CCCNC(=N)N)NC(=O)[C@H](Cc1ccccc1)NC(=O)[C@H](CCC(=O)O)NC(=O)[C@H](CC(=O)O)NC(=O)[C@H](CC(C)C)NC(=O)[C@@H](NC(=O)[C@@H]1CCCN1)C(C)C)C(=O)N[C@@H](CCC(=O)O)C(=O)N[C@@H](C)C(=O)N[C@@H](CC(C)C)C(=O)N[C@@H](CCCCN)C(=O)N[C@@H](CCC(N)=O)C(=O)N[C@@H](CCCCN)C(=O)N[C@@H](CC(C)C)C(=O)N[C@@H](CCCCN)C(=O)O (H-PVLDEFR[Gla]KLNEALEALKQKLK-OH) | 142 µM | 40 µM | > 160 µM |  | 
CC(C)C[C@H](NC(=O)[C@H](CCCCN)NC(=O)[C@H](CCC(N)=O)NC(=O)[C@H](CCCCN)NC(=O)[C@H]1CCC/C=C\CCC[C@@H](NC(=O)[C@H](CCC(=O)O)NC(=O)[C@H](CC(N)=O)NC(=O)[C@H](CC(C)C)NC(=O)[C@H](CCCCN)NC(=O)[C@H](CCC(=O)O)NC(=O)[C@H](CCCNC(=N)N)NC(=O)[C@H](Cc2ccccc2)NC(=O)[C@H](CCC(=O)O)NC(=O)[C@H](CC(=O)O)NC(=O)[C@H](CC(C)C)NC(=O)[C@@H](NC(=O)[C@@H]2CCCN2)C(C)C)C(=O)N[C@@H](CC(C)C)C(=O)N[C@@H](CCC(=O)O)C(=O)N[C@@H](C)C(=O)N1)C(=O)N[C@@H](CCCCN)C(=O)O |  | > 160 µM | > 160 µM | 2% | 
C=CCCCCC[C@H](NC(=O)[C@H](CCC(=O)O)NC(=O)[C@H](CC(=O)O)NC(=O)[C@H](CC(C)C)NC(=O)[C@@H](NC(=O)[C@@H]1CCCN1)C(C)C)C(=O)N[C@@H](CCCNC(=N)N)C(=O)N[C@@H](CCC(=O)O)C(=O)N[C@@H](CCCCN)C(=O)N[C@@H](CC(C)C)C(=O)N[C@@H](CC(N)=O)C(=O)N[C@H](CCC(=O)O)C(=O)N[C@@H](CCCCC=C)C(=O)N[C@H](CC(C)C)C(=O)N[C@H](CCC(=O)O)C(=O)N[C@H](C)C(=O)N[C@H](CC(C)C)C(=O)N[C@H](CCCCN)C(=O)N[C@H](CCC(N)=O)C(=O)N[C@H](CCCCN)C(=O)N[C@H](CC(C)C)C(=O)N[C@H](CCCCN)C(=O)O | 1.3 µM | > 160 µM | > 160 µM |  | 
CC(C)C[C@H](NC(=O)[C@H](C)NC(=O)[C@H](CCC(=O)O)NC(=O)[C@H](CC(C)C)NC(=O)[C@@H]1CCC/C=C\CCC[C@@H](NC(=O)[C@H](CCC(=O)O)NC(=O)[C@H](CCCNC(=N)N)NC(=O)[C@H](Cc2ccccc2)NC(=O)[C@H](CCC(=O)O)NC(=O)[C@H](CC(=O)O)NC(=O)[C@H](CC(C)C)NC(=O)[C@@H](NC(=O)[C@@H]2CCCN2)C(C)C)C(=O)N[C@@H](CC(C)C)C(=O)N[C@@H](CC(N)=O)C(=O)N[C@@H](CCC(=O)O)C(=O)N1)C(=O)N[C@@H](CCCCN)C(=O)N[C@@H](CCC(N)=O)C(=O)N[C@@H](CCCCN)C(=O)N[C@@H](CC(C)C)C(=O)N[C@@H](CCCCN)C(=O)O |  | > 160 µM | > 160 µM |  | Not Active
CC(C)C[C@H](NC(=O)[C@H](C)NC(=O)[C@H](CC(C(=O)O)C(=O)O)NC(=O)[C@H](CC(C)C)NC(=O)C(C)(C)NC(=O)[C@H](CCC(=O)O)NC(=O)[C@H](CC(N)=O)NC(=O)[C@H](CC(C)C)NC(=O)[C@H](CCCCN)NC(=O)[C@H](CCC(=O)O)NC(=O)[C@H](CCCNC(=N)N)NC(=O)[C@H](Cc1ccccc1)NC(=O)[C@H](CCC(=O)O)NC(=O)[C@H](CC(=O)O)NC(=O)[C@H](CC(C)C)NC(=O)[C@@H](NC(=O)[C@@H]1CCCN1)C(C)C)C(=O)N[C@@H](CCCCN)C(=O)N[C@@H](CCC(N)=O)C(=O)N[C@@H](CCCCN)C(=O)N[C@@H](CC(C)C)C(=O)N[C@@H](CCCCN)C(=O)O (H-PVLDEFREKLNE[Aib]L[Gla]ALKQKLK-OH) | 41 µM | 75 µM | > 160 µM |  | 
C=CCCC[C@@H](NC(=O)[C@H](CCC(=O)O)NC(=O)[C@H](CC(N)=O)NC(=O)[C@H](CC(C)C)NC(=O)[C@@H](CCCC=C)NC(=O)[C@H](CCC(=O)O)NC(=O)[C@H](CCCNC(=N)N)NC(=O)[C@H](Cc1ccccc1)NC(=O)[C@H](CCC(=O)O)NC(=O)[C@H](CC(=O)O)NC(=O)[C@H](CC(C)C)NC(=O)[C@@H](NC(=O)[C@@H]1CCCN1)C(C)C)C(=O)N[C@@H](CC(C)C)C(=O)N[C@@H](CCC(=O)O)C(=O)N[C@@H](C)C(=O)N[C@@H](CC(C)C)C(=O)N[C@@H](CCCCN)C(=O)N[C@@H](CCC(N)=O)C(=O)N[C@@H](CCCCN)C(=O)N[C@@H](CC(C)C)C(=O)N[C@@H](CCCCN)C(=O)O | 46 µM | > 160 µM | > 160 µM |  | 
CC(C)C[C@H](NC(=O)[C@H](CCCCN)NC(=O)[C@H](CCC(N)=O)NC(=O)[C@H](CCCCN)NC(=O)[C@H](CC(C)C)NC(=O)C(C)(C)NC(=O)[C@H](CCC(=O)O)NC(=O)[C@H](CC(C)C)NC(=O)C(C)(C)NC(=O)[C@H](CCC(=O)O)NC(=O)[C@H](CC(N)=O)NC(=O)[C@H](CC(C)C)NC(=O)[C@H](CCCCN)NC(=O)[C@H](CCC(=O)O)NC(=O)[C@H](CCCNC(=N)N)NC(=O)[C@H](Cc1ccccc1)NC(=O)[C@H](CCC(=O)O)NC(=O)[C@H](CC(=O)O)NC(=O)[C@H](CC(C)C)NC(=O)[C@@H](NC(=O)[C@@H]1CCCN1)C(C)C)C(=O)N[C@@H](CCCCN)C(=O)O (H-PVLDEFREKLNE[Aib]LE[Aib]LKQKLK-OH) | 23 µM | > 160 µM | > 160 µM |  | 
CC.CC(C)C[C@H](NC(=O)[C@H](C)NC(=O)[C@H](CCC(=O)O)NC(=O)[C@H](CC(C)C)NC(=O)[C@@H]1CCCCC/C=C\CCCC[C@@H](NC(=O)[C@H](CCC(=O)O)NC(=O)[C@H](CC(=O)O)NC(=O)[C@H](CC(C)C)NC(=O)[C@@H](NC(=O)[C@@H]2CCCN2)C(C)C)C(=O)N[C@@H](CCCNC(=N)N)C(=O)N[C@@H](CCC(=O)O)C(=O)N[C@@H](CCCCN)C(=O)N[C@@H](CC(C)C)C(=O)N[C@@H](CC(N)=O)C(=O)N[C@@H](CCC(=O)O)C(=O)N1)C(=O)N[C@@H](CCCCN)C(=O)N[C@@H](CCC(N)=O)C(=O)N[C@@H](CCCCN)C(=O)N[C@@H](CC(C)C)C(=O)N[C@@H](CCCCN)C(=O)O (H-PVLDE[X1]REKLNE[X2]LEALKQKLK-OH; staple (Z) 6-13) | 2 µM | > 160 µM | > 160 µM |  | 
CC(C)C[C@H](NC(=O)[C@H](C)NC(=O)[C@H](CCC(=O)O)NC(=O)[C@H](CC(C)C)NC(=O)C(C)(C)NC(=O)[C@H](CCC(=O)O)NC(=O)[C@H](CC(N)=O)NC(=O)[C@H](CC(C)C)NC(=O)[C@H](CCCCN)NC(=O)[C@H](CC(C(=O)O)C(=O)O)NC(=O)[C@H](CCCNC(=N)N)NC(=O)[C@H](Cc1ccccc1)NC(=O)[C@H](CCC(=O)O)NC(=O)[C@H](CC(=O)O)NC(=O)[C@H](CC(C)C)NC(=O)[C@@H](NC(=O)[C@@H]1CCCN1)C(C)C)C(=O)N[C@@H](CCCCN)C(=O)N[C@@H](CCC(N)=O)C(=O)N[C@@H](CCCCN)C(=O)N[C@@H](CC(C)C)C(=O)N[C@@H](CCCCN)C(=O)O (H-PVLDEFR[Gla]KLNE[Aib]LEALKQKLK-OH) | 44 µM | 75 µM | > 160 µM |  | 
CC(C)C[C@H](NC(=O)[C@H](C)NC(=O)[C@H](CCC(=O)O)NC(=O)[C@H](CC(N)=O)NC(=O)[C@H](CC(C)C)NC(=O)[C@H](CCCCN)NC(=O)[C@H](CCC(=O)O)NC(=O)[C@H](CCCNC(=N)N)NC(=O)[C@H](Cc1ccccc1)NC(=O)[C@H](CCC(=O)O)NC(=O)[C@H](CC(=O)O)NC(=O)[C@H](CC(C)C)NC(=O)[C@@H](NC(=O)[C@@H]1CCCN1)C(C)C)C(=O)N[C@@H](CC(C(=O)O)C(=O)O)C(=O)N[C@@H](C)C(=O)N[C@@H](CC(C)C)C(=O)N[C@@H](CCCCN)C(=O)N[C@@H](CCC(N)=O)C(=O)N[C@@H](CCCCN)C(=O)N[C@@H](CC(C)C)C(=O)N[C@@H](CCCCN)C(=O)O (H-PVLDEFREKLNEAL[Gla]ALKQKLK-OH) | 234 µM | 75 µM | > 160 µM |  | 
H-PVLDEFREKLNEELEALKQKLK-OH |  | 40 µM | > 160 µM |  | Not Active

Reference: ChEMBL document CHEMBL1153146, “Novel potent apoA-I peptide mimetics that stimulate cholesterol efflux and pre-beta particle formation in vitro” (Bioorg Med Chem Lett, 2010)
